Test results published in ChEMBL document CHEMBL1126247, “Iodoaminopotentidine and related compounds: a new class of ligands with high affinity and selectivity for the histamine H2 receptor” (J Med Chem, 1992).

Experiments:
[1] = molecular target: Histamine H1 receptor (Cavia porcellus) (UniProt P31389); assay: Histamine H1 receptor antagonistic activity on the isolated guinea pig ileum determined by Schild plot.
Target sequence in this assay (P31389 whole entry, looked up): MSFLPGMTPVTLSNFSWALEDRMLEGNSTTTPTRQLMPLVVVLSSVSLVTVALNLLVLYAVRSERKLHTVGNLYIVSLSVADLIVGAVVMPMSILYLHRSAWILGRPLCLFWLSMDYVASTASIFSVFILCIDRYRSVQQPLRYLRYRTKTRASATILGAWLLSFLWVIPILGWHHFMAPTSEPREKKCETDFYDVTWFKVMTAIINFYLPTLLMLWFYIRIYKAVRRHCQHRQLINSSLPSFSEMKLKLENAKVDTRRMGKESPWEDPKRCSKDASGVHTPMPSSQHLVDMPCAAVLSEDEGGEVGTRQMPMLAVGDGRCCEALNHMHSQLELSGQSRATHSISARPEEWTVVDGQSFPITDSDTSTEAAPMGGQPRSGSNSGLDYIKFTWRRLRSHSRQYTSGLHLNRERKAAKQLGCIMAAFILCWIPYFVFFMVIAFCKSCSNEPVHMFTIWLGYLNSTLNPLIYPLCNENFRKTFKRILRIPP

[2] = molecular target: Histamine H2 receptor (Cavia porcellus) (UniProt P47747); assay: Histamine H2 receptor antagonistic activity at concentrations of 0.1,0.3 and 1 uM on the isolated guinea pig right atrium.; format: functional, tissue-based; conditions: Cardiac atrium
Histamine H2 receptor [3] = molecular target: T1, Histamine H2 receptor (Cavia porcellus, UniProt P47747); assay: Inhibition of [125I]APT binding to H2 receptors in guinea pig cerebral membranes.; format: cell membranes
How it was run: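 Striatal membranes from male Hartley guinea pigs (200-300 g) in 50 mM sodium/potassium phosphate, pH 7.5, with 0.1% gelatin. Stopped with cold buffer containing 0.1% BSA, then filtered on polyethylenimine-treated glass-fiber filters and γ-counted. Azido compounds handled under dim light.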

[4] = molecular target: Muscarinic acetylcholine receptor M3 (Cavia porcellus) (UniProt Q8VH26); assay: Muscarinic acetylcholine receptor M3 antagonistic activity at concentrations of 10 and 30 uM on the isolated guinea pig iluem.; format: functional
How it was run: (§1)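 Guinea pig proximal ileum, isotonic recording under a 10 mN load in gassed Tyrode's solution. Cumulative carbachol (3-300 nM) curves as reference agonist. Antagonist incubated 10 min. pK_B calculated from concentration ratio, or pA2 by Schild plot.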

[5] = molecular target: Histamine H2 receptor (Cavia porcellus) (UniProt P47747); assay: Histamine H2 receptor antagonistic activity on the isolated guinea pig right atrium determined by Schild plot.; format: functional, tissue-based; conditions: Cardiac atrium
[6] = molecular target: Histamine H2 receptor (Cavia porcellus) (UniProt P47747); assay: Potency to inhibit the positive chronotropic response (H2-antagonism) of guinea pig right atrium relative to cimetidine.; format: functional, tissue-based; conditions: Cardiac atrium
Histamine H1 receptor = Histamine H1 receptor (Cavia porcellus, UniProt P31389); assay: (§2) Histamine H1 receptor antagonistic activity on the isolated guinea pig ileum determined by Schild plot.; format: functional, tissue-based; conditions: read-out: pA2 (converted)
How it was run: (§3)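 Whole proximal guinea pig ileum segments in Tyrode's solution gassed with 95% O2/5% CO2, isotonic recording at 10 mN load. Cumulative histamine (0.01-3 μM) curves. Antagonist applied 10 min before the curve. pK_B from concentration ratio, or pA2 by Schild plot.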

[7] = molecular target: Histamine H2 receptor (Cavia porcellus) (UniProt P47747); assay: Histamine H2 receptor antagonism at a concentration of 1 umolar on the isolated guinea pig right atrium.; format: functional, tissue-based; conditions: Cardiac atrium
[8] = molecular target: Muscarinic acetylcholine receptor M3 (Cavia porcellus) (UniProt Q8VH26); conditions: 10 uM
[9] = molecular target: Histamine H2 receptor (Cavia porcellus) (UniProt P47747); assay: Histamine H2 receptor antagonistic activity at a concentration of 0.3 uM on the isolated guinea pig right atrium; format: functional, tissue-based; conditions: Cardiac atrium
[10] = molecular target: Histamine H2 receptor (Cavia porcellus) (UniProt P47747); conditions: Cardiac atrium
[11] = molecular target: Histamine H2 receptor (Cavia porcellus) (UniProt P47747); assay: Histamine H2 receptor antagonistic activity at concentrations of 0.03 and 0.1 uM on the isolated guinea pig right atrium.; format: functional, tissue-based; conditions: Cardiac atrium
[12] = molecular target: Muscarinic acetylcholine receptor M3 (Cavia porcellus) (UniProt Q8VH26); assay: muscarinic acetylcholine receptor M3 antagonistic activity on the isolated guinea pig ileum determined by Schild plot.; format: functional, tissue-based
How it was run: as §1

[13] = molecular target: Histamine H2 receptor (Cavia porcellus) (UniProt P47747); assay: Inhibition of the positive chronotropic response (histamine H2 receptor antagonism) of guinea pig right atrium relative to cimetidine.; format: functional, tissue-based; conditions: Cardiac atrium
Histamine H2 receptor [14] = molecular target: T1, Histamine H2 receptor; assay: Histamine H2 receptor antagonistic activity on the isolated guinea pig right atrium.; conditions: read-out: pA2 (converted)
[15] = molecular target: Histamine H1 receptor (Cavia porcellus) (UniProt P31389); assay: as §2; format: functional, tissue-based
How it was run: as §3
Target sequence in this assay (P31389 whole entry): as the sequence (P31389 whole entry, looked up) above

[16] = molecular target: Muscarinic acetylcholine receptor M3 (Cavia porcellus, UniProt Q8VH26); assay: muscarinic acetylcholine receptor M3-antagonistic activity on the isolated guinea pig ileum determined by Schild plot.; format: functional, tissue-based; conditions: read-out: pA2 (converted)
How it was run: as §1

[17] = molecular target: Histamine H2 receptor (Cavia porcellus) (UniProt P47747); assay: Histamine H2 receptor antagonistic activity at a concentration of 30 uM on the isolated guinea pig right atrium.; format: functional, tissue-based; conditions: Cardiac atrium
[18] = Inhibition of the positive chronotropic response (H2-antagonism) of guinea pig right atrium relative to cimetidine.; format: functional, Cavia porcellus, Cardiac atrium
[19] = molecular target: Histamine H2 receptor (Cavia porcellus) (UniProt P47747); assay: Histamine H2 receptor antagonistic activity at a concentration of 0.1 uM on the isolated guinea pig right atrium.; format: functional, tissue-based; conditions: Cardiac atrium
[20] = molecular target: Histamine H2 receptor (Cavia porcellus) (UniProt P47747); assay: Histamine H2 receptor antagonistic activity at a concentration of 0.03 and 1 uM on the isolated guinea pig right atrium.; format: functional, tissue-based; conditions: Cardiac atrium
[21] = molecular target: T2, Adrenergic receptor alpha-1 (Rattus norvegicus, UniProt P15823+P23944+P43140); assay: (§4) Alpha-1 adrenergic receptor antagonistic activity on the rat aorta determined by Schild plot.; format: functional, tissue-based
T2 sequence (P15823 whole entry): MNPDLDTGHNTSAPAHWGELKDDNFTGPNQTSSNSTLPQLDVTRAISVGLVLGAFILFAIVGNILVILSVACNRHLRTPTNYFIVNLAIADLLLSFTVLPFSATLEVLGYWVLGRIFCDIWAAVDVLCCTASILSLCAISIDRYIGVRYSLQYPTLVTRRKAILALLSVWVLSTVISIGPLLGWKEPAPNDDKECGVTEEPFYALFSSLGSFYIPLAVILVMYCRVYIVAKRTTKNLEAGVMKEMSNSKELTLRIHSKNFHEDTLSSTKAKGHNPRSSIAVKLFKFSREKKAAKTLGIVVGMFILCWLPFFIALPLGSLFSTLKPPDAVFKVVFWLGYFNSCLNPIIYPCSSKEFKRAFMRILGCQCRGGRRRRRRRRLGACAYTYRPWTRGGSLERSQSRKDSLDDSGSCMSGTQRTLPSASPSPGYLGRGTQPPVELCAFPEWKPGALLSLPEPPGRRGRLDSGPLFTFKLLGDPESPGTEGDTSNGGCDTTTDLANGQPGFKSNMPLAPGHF
T2 sequence (P23944 whole entry): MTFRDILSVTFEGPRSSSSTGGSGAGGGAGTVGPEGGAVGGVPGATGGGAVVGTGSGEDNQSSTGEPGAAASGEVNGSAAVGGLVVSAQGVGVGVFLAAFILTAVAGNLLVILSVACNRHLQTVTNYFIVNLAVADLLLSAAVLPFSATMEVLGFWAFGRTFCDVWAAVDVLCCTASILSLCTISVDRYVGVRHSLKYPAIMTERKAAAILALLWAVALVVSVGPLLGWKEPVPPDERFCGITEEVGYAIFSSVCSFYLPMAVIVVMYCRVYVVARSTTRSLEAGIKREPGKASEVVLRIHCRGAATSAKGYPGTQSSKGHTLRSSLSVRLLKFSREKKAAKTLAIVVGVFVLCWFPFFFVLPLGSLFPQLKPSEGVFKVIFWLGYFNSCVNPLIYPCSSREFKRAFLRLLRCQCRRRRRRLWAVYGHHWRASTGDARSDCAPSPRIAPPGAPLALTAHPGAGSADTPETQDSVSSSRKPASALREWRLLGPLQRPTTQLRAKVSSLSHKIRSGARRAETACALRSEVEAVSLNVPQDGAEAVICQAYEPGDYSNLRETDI
T2 sequence (P43140 whole entry): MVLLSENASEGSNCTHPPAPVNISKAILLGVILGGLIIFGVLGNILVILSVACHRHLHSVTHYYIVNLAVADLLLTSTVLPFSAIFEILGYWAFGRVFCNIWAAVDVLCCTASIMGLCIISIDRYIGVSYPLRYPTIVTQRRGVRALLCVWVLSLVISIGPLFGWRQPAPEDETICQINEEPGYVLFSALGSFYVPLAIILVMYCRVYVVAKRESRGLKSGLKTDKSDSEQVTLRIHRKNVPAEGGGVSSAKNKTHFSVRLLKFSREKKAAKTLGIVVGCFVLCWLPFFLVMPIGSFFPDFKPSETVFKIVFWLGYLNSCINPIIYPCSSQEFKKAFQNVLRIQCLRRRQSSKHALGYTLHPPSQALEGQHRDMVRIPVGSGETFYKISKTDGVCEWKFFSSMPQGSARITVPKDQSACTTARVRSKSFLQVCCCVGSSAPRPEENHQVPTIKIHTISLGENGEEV
How it was run: (§5)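 Endothelium-denuded thoracic aortic rings from the same rats, mounted isometrically, resting force 20 mN. Equilibration 140 min with two primings of 0.1 μM (R)-phenylephrine. Cumulative (R)-phenylephrine (0.003-10 μM) curves recorded with 1 μM (±)-propranolol present.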

[22] = molecular target: Adrenergic receptor alpha-1 (Rattus norvegicus) (UniProt P15823+P23944+P43140); assay: as §4; format: functional, tissue-based
How it was run: as §5

[23] = molecular target: Beta-1 adrenergic receptor (Cavia porcellus) (UniProt B0FL73); assay: Beta-1 Adrenergic receptor antagonistic activity at concentrations of 10 and 30 uM on the isolated guinea pig right atrium.; format: functional, tissue-based; conditions: Cardiac atrium
How it was run: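 Spontaneously beating guinea pig right atrium, isometric recording of chronotropic response. Cumulative isoprenaline (0.1-30 nM) curves as reference agonist. Incubation handled as in the H2 protocol. pK_B = -log[antagonist] + log(concentration ratio - 1).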

[24] = molecular target: Histamine H2 receptor (Cavia porcellus) (UniProt P47747); assay: Histamine H2 receptor antagonistic activity at concentrations of 0.03,0.1 and 0.3 uM on the isolated guinea pig right atrium.; format: functional, tissue-based; conditions: Cardiac atrium
[25] = molecular target: Muscarinic acetylcholine receptor M3 (Cavia porcellus) (UniProt Q8VH26); assay: muscarinic acetylcholine receptor M3 antagonistic activity at concentrations of 10 and 30 uM on the isolated guinea pig iluem.; format: functional
How it was run: as §1

[26] = molecular target: Histamine H1 receptor (Cavia porcellus) (UniProt P31389); assay: Histamine H1 receptor antagonistic activity at a concentration of 3 and 10 uM on the isolated guinea pig iluem.; format: functional
How it was run: as §3
Target sequence in this assay (P31389 whole entry): as the sequence (P31389 whole entry, looked up) above

[27] = molecular target: Serotonin 2 (5-HT2) receptor (Rattus norvegicus) (UniProt P30994+P08909+P14842); assay: (§6) 5-hydroxytryptamine 2 receptor antagonistic activity on the rat tail artery determined by Schild plot.; format: functional, tissue-based
How it was run: (§7)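 Endothelium-denuded ventral tail artery segments from male Wistar rats (280-350 g), resting force 5 mN, 120 min equilibration with one 1 μM 5-HT priming. Two to three cumulative 5-HT (0.01-10 μM) curves per preparation.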

[28] = molecular target: Serotonin 2 (5-HT2) receptor (Rattus norvegicus, UniProt P30994+P08909+P14842); assay: as §6; format: functional, tissue-based
How it was run: as §7

Chain of Histamine H2 receptor (Cavia porcellus) (P47747 whole entry): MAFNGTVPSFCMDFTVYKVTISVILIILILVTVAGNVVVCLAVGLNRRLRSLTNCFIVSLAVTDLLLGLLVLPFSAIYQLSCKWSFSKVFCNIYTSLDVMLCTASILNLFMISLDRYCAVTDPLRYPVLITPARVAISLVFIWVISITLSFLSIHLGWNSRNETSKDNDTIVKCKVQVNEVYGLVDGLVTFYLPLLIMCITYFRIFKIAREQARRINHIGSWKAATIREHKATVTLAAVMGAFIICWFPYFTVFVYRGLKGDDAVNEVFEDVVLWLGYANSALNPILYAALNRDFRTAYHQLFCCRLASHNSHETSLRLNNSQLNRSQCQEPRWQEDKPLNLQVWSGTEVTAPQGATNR
Chain of Muscarinic acetylcholine receptor M3 (Cavia porcellus) (Q8VH26 1-587): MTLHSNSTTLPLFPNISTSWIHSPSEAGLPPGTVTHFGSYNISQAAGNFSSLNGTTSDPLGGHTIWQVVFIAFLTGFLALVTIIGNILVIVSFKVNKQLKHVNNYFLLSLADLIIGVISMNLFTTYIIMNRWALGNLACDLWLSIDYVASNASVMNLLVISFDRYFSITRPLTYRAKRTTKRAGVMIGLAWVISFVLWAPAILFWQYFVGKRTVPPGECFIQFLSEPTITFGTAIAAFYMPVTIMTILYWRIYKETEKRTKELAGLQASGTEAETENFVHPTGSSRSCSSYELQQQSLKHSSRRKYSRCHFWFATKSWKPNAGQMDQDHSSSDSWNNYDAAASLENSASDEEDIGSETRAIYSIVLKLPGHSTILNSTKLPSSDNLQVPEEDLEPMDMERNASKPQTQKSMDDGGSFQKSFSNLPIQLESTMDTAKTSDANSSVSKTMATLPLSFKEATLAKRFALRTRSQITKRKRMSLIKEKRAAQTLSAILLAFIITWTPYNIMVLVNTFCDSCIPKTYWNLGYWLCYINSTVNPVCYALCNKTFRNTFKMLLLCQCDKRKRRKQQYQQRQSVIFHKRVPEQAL
T1 sequence (P47747 whole entry): as the sequence (P47747 whole entry) above
Chain of Histamine H1 receptor (P31389 whole entry): as the sequence (P31389 whole entry, looked up) above
Chain of Beta-1 adrenergic receptor (Cavia porcellus) (B0FL73 1-467): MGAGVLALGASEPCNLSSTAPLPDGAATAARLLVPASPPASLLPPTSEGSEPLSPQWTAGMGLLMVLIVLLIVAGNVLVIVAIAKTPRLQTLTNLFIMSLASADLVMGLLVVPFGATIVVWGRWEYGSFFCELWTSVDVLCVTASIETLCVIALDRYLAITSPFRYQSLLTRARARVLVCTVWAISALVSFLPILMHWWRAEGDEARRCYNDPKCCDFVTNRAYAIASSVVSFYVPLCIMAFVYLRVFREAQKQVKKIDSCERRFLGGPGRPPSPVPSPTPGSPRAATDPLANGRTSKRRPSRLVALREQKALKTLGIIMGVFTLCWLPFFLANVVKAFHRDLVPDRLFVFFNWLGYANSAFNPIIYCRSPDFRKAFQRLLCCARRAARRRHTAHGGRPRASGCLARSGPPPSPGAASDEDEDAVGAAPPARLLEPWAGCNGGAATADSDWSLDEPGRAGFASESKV
Chain of Serotonin 2 (5-HT2) receptor (Rattus norvegicus) (P08909 whole entry, looked up): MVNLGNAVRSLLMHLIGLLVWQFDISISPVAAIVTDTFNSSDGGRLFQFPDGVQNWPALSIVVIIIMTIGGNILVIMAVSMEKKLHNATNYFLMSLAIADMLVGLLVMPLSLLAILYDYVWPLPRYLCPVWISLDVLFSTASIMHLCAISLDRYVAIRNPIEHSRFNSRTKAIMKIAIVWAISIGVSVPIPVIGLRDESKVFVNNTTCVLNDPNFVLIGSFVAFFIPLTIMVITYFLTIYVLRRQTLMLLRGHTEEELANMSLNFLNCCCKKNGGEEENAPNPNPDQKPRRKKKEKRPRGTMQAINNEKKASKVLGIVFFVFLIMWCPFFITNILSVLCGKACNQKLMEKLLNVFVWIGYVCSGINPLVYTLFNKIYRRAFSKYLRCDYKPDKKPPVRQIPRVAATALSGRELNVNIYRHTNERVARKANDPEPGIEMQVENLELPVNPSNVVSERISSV
Chain of Serotonin 2 (5-HT2) receptor (Rattus norvegicus) (P14842 whole entry, looked up): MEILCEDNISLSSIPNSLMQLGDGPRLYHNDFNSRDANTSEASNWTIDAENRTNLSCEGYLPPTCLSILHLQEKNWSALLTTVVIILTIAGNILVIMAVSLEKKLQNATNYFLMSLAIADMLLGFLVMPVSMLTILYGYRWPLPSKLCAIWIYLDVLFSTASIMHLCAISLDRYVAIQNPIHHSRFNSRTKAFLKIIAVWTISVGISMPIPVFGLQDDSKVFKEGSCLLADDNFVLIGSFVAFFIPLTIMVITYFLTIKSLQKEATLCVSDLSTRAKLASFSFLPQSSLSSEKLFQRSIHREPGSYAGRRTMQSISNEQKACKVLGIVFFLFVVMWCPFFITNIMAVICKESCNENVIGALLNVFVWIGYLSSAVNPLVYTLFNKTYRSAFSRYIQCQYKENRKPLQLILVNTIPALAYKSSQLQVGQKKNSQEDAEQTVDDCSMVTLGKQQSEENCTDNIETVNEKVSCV
Chain of Serotonin 2 (5-HT2) receptor (Rattus norvegicus) (P30994 whole entry, looked up): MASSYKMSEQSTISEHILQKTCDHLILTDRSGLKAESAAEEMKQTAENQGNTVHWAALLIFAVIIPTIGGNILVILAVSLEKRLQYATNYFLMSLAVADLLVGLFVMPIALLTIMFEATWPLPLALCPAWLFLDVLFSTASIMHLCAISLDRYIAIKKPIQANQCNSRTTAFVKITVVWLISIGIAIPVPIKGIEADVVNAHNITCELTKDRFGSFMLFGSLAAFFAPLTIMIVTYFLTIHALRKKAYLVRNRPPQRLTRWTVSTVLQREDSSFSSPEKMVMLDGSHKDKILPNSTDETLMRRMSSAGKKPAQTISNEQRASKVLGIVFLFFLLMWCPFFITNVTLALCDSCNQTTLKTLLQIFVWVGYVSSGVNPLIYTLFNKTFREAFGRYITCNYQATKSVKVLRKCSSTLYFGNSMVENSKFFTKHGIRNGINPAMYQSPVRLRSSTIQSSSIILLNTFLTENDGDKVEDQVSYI
Chain of Muscarinic acetylcholine receptor M3 (Q8VH26 whole entry): as the sequence (Q8VH26 1-587) above

Q: With `N#CN/C(=N\CCNC(=O)c1ccc(N)cc1)NCCCOc1cccc(CN2CCCCC2)c1` [AMINOPOTENTIDINE] as the molecule, how does the Slope [1] read?
A: 0.88

Q: What about the pKB [2] of the same molecule?
A: 7.28

Q: What about the Ki (Histamine H2 receptor [3]) of the same molecule?
A: 9.77 nM

Q: What about the pKB [4] of the same molecule?
A: 5.16

Q: What about the Slope [5] of the same molecule?
A: 1.09

Q: What about the Relative potency [6] of the same molecule?
A: 660%

Q: What about the Kb (Histamine H1 receptor) of the same molecule?
A: 26900 nM

Q: And the pKB [7]?
A: 7.22

Q: For `N#CN/C(=N\CCNC(=O)c1cccc(I)c1)NCCCOc1cccc(CN2CCCCC2)c1`, which Slope [1] is on record?
A: 1.25

Q: And the pKB [8]?
A: 5.61

Q: What about the pKB [9] of the same molecule?
A: 7.57

Q: What about the pKB [10] of the same molecule?
A: 7.62

Q: What about the Relative potency [6] of the same molecule?
A: 1480%

Q: Which pKB [11] does the source give for `N#CN/C(=N\CCNC(=O)c1cc(I)c(N)c(I)c1)NCCCOc1cccc(CN2CCCCC2)c1` here?
A: 7.79

Q: What about the Slope [12] of the same molecule?
A: 1.04

Q: And the Relative potency [13]?
A: 2460%

Q: What about the Kb (Histamine H2 receptor [14]) of the same molecule?
A: 16.2 nM

Q: And the Slope [15]?
A: 0.91

Q: And the Kb [16]?
A: 1700 nM

Q: What about the Kb (Histamine H1 receptor) of the same molecule?
A: 1580 nM

Q: With `N#CN/C(=N\CCCOc1cccc(CN2CCCCC2)c1)N1CCN(C(=O)c2ccccc2)CC1` as the molecule, how does the pKB [17] read?
A: 5.16

Q: And the Relative potency [18]?
A: 6%

Q: Which results are given for `N#CN/C(=N\CCNc1ccccc1[N+](=O)[O-])NCCCOc1cccc(CN2CCCCC2)c1`?
A: pKB [19]: 7.45; Relative potency [13]: 1120%

Q: For `N#CN/C(=N\CCNc1ccccc1[N+](=O)[O-])NCCCCOc1cccc(CN2CCCCC2)c1`, which pKB [20] is on record?
A: 8.04

Q: And the Relative potency [13]?
A: 4360%

Q: With `N#CN/C(=N\CCNC(=O)c1ccc(N)c(I)c1)NCCCOc1cccc(CN2CCCCC2)c1` as the molecule, how does the pA2 [21] read?
A: 5.59

Q: And the Slope [22]?
A: 1.29

Q: And the pKB [23]?
A: 4.77

Q: What about the pKB [24] of the same molecule?
A: 7.52

Q: What about the Slope [5] of the same molecule?
A: 0.9

Q: And the Relative potency [13]?
A: 1440%

Q: And the pKB [25]?
A: 5.49

Q: And the pKB [26]?
A: 5.96

Q: What about the Slope [27] of the same molecule?
A: 1.09

Q: What about the pA2 [28] of the same molecule?
A: 6.06
